Published values pooled from the literature.
Lines come from different studies, so protocols differ.
Target: cGMP-dependent protein kinase 1 (PRKG1, Homo sapiens, UniProt Q13976)
Sequence (Q13976 1-671, as in one of the studies): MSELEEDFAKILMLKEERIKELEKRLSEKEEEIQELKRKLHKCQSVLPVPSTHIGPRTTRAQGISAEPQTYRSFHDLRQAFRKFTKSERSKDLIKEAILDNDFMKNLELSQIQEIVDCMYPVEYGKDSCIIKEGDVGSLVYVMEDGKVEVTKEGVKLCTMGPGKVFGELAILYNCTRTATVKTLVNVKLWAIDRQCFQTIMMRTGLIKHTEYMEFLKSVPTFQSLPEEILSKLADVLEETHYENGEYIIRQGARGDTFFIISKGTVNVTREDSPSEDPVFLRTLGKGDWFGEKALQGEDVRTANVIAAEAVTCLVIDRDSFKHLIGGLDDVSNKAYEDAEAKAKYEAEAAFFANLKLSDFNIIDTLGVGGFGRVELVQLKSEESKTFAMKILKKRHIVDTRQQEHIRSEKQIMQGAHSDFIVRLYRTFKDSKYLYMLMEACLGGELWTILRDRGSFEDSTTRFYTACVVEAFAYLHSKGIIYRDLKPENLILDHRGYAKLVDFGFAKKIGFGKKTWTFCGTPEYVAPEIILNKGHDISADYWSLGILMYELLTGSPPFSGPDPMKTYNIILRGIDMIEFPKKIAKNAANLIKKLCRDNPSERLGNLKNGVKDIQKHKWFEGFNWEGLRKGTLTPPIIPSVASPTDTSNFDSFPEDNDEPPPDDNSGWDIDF

`COc1cc2ncnc(Nc3ccc(Oc4ccccc4)cc3C)c2cc1OC` gave an inhibition of 1% (enzyme activity, inhibitor; 1 µM).
The inhibition of `CCOc1cc(-c2nncn2C)ccc1Nc1ncc2cc(C)nc(NCC(C)(C)C)c2n1` is reported as less than 15% (enzyme activity, inhibitor, FRET; 1 µM).
With `Nc1ncnc2occ(-c3ccc(NC(=O)Nc4cc(C(F)(F)F)ccc4F)cc3)c12` the remaining signal was 87% (cell-free assay, inhibitor; 20 µM).
The remaining binding of `NS(=O)(=O)c1cc(NC(=O)Cc2ccccc2)ccc1Oc1cccc(Cl)c1` is reported as 100% (cell-free assay, competition with immobilised ligand; 1 µM).
`CC(C)c1ccc(NC(=O)c2cccs2)c(-c2nc3ccccc3[nH]c2=O)c1` has an activity vs control of 123% (enzyme activity, inhibitor; 1 µM).
`Cn1nc(C(=O)NCc2ccc(C(=O)O)cc2)cc1-c1ccc2[nH]ccc2c1` gave a remaining binding of 100% (cell-free assay, competition with immobilised ligand; 0.1 µM).
`CC/C(=N\NC(=O)NCc1cccc(O)c1)c1ccc(O)c(C)c1O` has an inhibition of 55.7% (enzyme activity, inhibitor; 0.1 µM).
For `Cc1cnc(NC2CCOCC2)nc1-n1cnc(C(=O)NC(CN)c2cc(F)cc(Cl)c2)c1` (centres unmarked), the remaining activity was 100% (enzyme activity, inhibitor, radiometric; 1 µM).
`C[C@H](c1ccc(F)cc1)N(Cc1cccc(C(=O)O)c1)C(=O)c1cnc2ccccc2c1` has a remaining binding of 100% (cell-free assay, competition with immobilised ligand; 1 µM).
`CC(C)(C)c1nc2c(s1)c1nc(N)ncc1c1ccc(NS(=O)(=O)c3c(F)cccc3F)c(F)c12` gave a remaining activity of 99% (enzyme activity, inhibitor, radiometric; 1 µM).
The inhibition of `CNC(=O)c1cc(Oc2ccc(NC(=O)Nc3ccc(Cl)c(C(F)(F)F)c3)cc2)ccn1` is reported as -10% (enzyme activity, inhibitor; 0.3 µM).
The inhibition of `Cn1cnc(Br)c1C1=CN(c2ncnc3[nH]cnc23)CCS1` is reported as 97.4% (enzyme activity, inhibitor, radiometric; 2 µM).
The activity vs control of `Cc1cc(NC(=O)c2cccc3cc(-c4cccc5[nH]nc(N)c45)ccc23)ccc1F` is reported as 122% (enzyme activity, inhibitor; 0.1 µM).
The remaining binding of `CNC(=O)Nc1ccc2c(c1)CC[C@@]21OC(=O)N(CC(=O)N(Cc2ccc(F)cc2)[C@@H](C)C(F)(F)F)C1=O` is reported as 100% (cell-free assay, competition with immobilised ligand; 1 µM).
The remaining activity of `CCCOc1ccc(OC)c(F)c1C(=O)c1ccc(C(=O)N[C@@H]2CNC[C@H]2NC(=O)c2ccc3[nH]ncc3c2)cc1` is reported as 15% (enzyme activity, inhibitor; 0.1 µM).
For `CN(C)c1ncnc(-c2ccc3nc(Nc4cc(CN5CCN(C(=O)CC(F)(F)F)CC5)ccn4)[nH]c3c2)c1Cl`, the remaining binding was 94% (cell-free assay, competition with immobilised ligand; 1 µM).
`Cc1ccc(C(=O)Nc2ccc(CN3CCN(C)CC3)c(C(F)(F)F)c2)cc1C#Cc1cnc2cccnn12` gave a remaining activity of 72% (enzyme activity, inhibitor; 23.5 nM).
